# Bioassay records (PubChem BioAssay)
# Most compounds without a hit are left out; they make up all but 4.8% or so of the library.
# ATG4B inhibitor – blocks human ATG4B protease cleavage of LC3 substrate; ATG4B cleavage of LC3-PLA2, NBD-HPC fluorescence, 1 h; 340,000 compounds, 0.51% hits; inhibition, % at 8.33 µM; AID 504462; in the data active = inhibition above about 40%
# UCH37 inh – blocks the human deubiquitinase UCH37 | purified proteasome/UCH37, Ub-AMC cleavage fluorescence | 330,000 compounds, 0.33% hits | Q9Y5K5 | inhibition, % (test concentration not listed);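 active = mean inhibition over replicate wells above about 20%, limit read from the data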;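 also: 0% = compound-free wells with enzyme and 100% = wells lacking proteasome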
#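 Test system – human UCH37 enzyme supplied as purified proteasome complex · Incubation – 30 min preincubation with enzyme, 25 min cleavage at room temperature · Detection – AMC fluorescence from Ub-AMC cleavage, excitation 355 nm, emission 460 nm · Benchmarks – no-proteasome wells (full inhibition) and compound-free wells (no inhibition)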
# NALP1 yeast inh – inhibitors of NALP1 inflammasome in yeast | S. cerevisiae NALP1/ASC/caspase-1 growth, X-gal OD620, 72 h | inhibition, % at 10 µM | 280,000 compounds, 0.61% hits | AID 2071; in the data active = inhibition mostly above about 24%, no sharp cut-off; inactive = mostly below about 32%
# Calb FLC – C. albicans growth modulation with fluconazole | C. albicans CaCi-2 (fluconazole-resistant clinical isolate) + fluconazole, Alamar Blue growth, 48 h | growth inhibition, % (no concentration beside the values) | 300,000 compounds, 0.57% hits | AID 1979;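 active = growth inhibition above about 58% in most replicates, limit read from the data, passing the limit was not always enough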;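 also: all wells also contain fluconazole at 8 µg/ml as a sub-toxic cotreatment; 0% = median of DMSO wells and 100% = median of geldanamycin control wells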
# NALP3 yeast inh – NALP3 inhibition in yeast | Yeast reconstituted NLRP3/ASC/caspase-1, beta-gal luminescence, 24 h | AID 2825 | 330,000 compounds, 0.39% hits | inhibition, % at 10 µM;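 active = inhibition of 50% or more; inactive = inhibition below 50%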;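 also: plate controls were induced DMSO wells for no effect and uninduced yeast grown without galactose for full effect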
# ALR H2O2 inh – inhibitors of human sulfhydryl oxidase ALR. purified ALR, DTT oxidation, H2O2 HRP-luminol luminescence. inhibition, % (no concentration beside the values). 290,000 compounds, 3.8% hits;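 active = mean replicate inhibition above about 79%, with every replicate also reaching it, limit read from the data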
# The depositor's hits bear a star; . = no result shown.
SMILES,ATG4B inhibitor,UCH37 inh,NALP1 yeast inh,Calb FLC,NALP3 yeast inh,ALR H2O2 inh
CC1(C)Cc2nc(-c3ccccc3)nc(NNC(=O)c3ccco3)c2CO1,0,3,13,5,24,97*
COc1ccc(CNC(=O)c2ccc3c(c2)N(C)CCS3)cc1,-11,-78,1,-8,31,96*
Cc1ccc(C(=O)NCCc2nnc3ccc(SCC(=O)N4CCCCC4)nn23)cc1,2,-2,1,-6,0,89*
COc1ccc(OC)c(CNc2ncc(-c3cccc([N+](=O)[O-])c3)n2C)c1,7,7,1,4,12,98*
CCOc1cc(/C=C2\C(=O)ON=C2c2ccccc2)ccc1OC,-9,4,-4,10,-5,92*
S=C(Nc1ccc(Cl)cc1)Nc1ccc2c(c1)OCCO2,0,-1,6,81*,23,-6
Cc1ccc(NCc2nnc(SCC(=O)N(Cc3ccccc3)C(C)(C)C)o2)c(C)c1,13,-2,16,17,5,8
CC(Nc1cccc2ccccc12)C(=O)NN=Cc1ccccn1 (configuration not stated),.,3,.,.,.,.
Cc1ccc(Nc2nc(N=CNO)n[nH]2)cc1C,.,1,.,.,.,.
COC(=O)c1ccccc1NC(=O)CSc1nc(O)cc(=O)n1C1CCCC1,3,8,6,3,11,98*
COc1ccccc1N1CCN(N=Cc2cccc(O)c2)CC1,.,0,.,.,.,.
